“Also recorded” adds a separate entry of the source.
How the values were obtained:
[1] = system: male C57BL/6J mice; assay: Escalating single dose subcutaneous injections: animal weight and behavior; format: in vivo, mouse; conditions: for Weight loss: single sc injection at 1, 3, and 10 mg/kg, observed 9 days
Procedure, shortened: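 Male C57BL/6J mice, 8 weeks old, were acclimatised 3 days after arrival. Groups of four received one sc dose of 1, 3 or 10 mg/kg in up to 200 μL 25% DMSO/saline. Doses were set by UV/vis using ε 69 500 M–1·cm–1 near 315 nm. Mice were weighed daily for 9 days, then sacrificed. Humane end point was visible duress or weight loss over 15% of starting weight.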

[2] = system: male C57BL/6J mice; assay: Histopathology after single subcutaneous injection; format: in vivo, mouse; conditions: for Organ toxicity by histopathology, overall: single sc dose, any dose level tested (1, 3, 10 mg/kg)
Procedure, shortened: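 After the single sc dose (1, 3 or 10 mg/kg, 25% DMSO/saline, 9-day observation), two representative mice per group were fixed in 10% formalin. A veterinary pathologist examined cecum, duodenum, heart, ileum, kidney, liver, lung, pancreas, spleen and stomach, blinded to animal identity.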

[3] = system: male C57BL/6J mice; assay: Serum markers of liver and kidney damage after single subcutaneous injection; format: in vivo, mouse; conditions: single sc dose 1, 3, 10 mg/kg; dose stated in the value
Procedure, shortened: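 All mice from the single sc dose groups (1, 3, 10 mg/kg in 25% DMSO/saline, n = 4, 9-day observation) were bled retro-orbitally. Serum was obtained by centrifugation at 6000 rpm for 5 min. ALT, AST, total bilirubin, BUN and creatinine were measured externally, blinded to animal identity.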

[4] = system: male C57BL/6J mice; assay: Histopathology after multiple subcutaneous injections; format: in vivo, mouse
[5] = system: male C57BL/6J mice; assay: Serum markers of liver and kidney damage after multiple subcutaneous injections; format: in vivo, mouse; conditions: 1 mg/kg sc every 3 days, three injections
Procedure, shortened: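 Male C57BL/6J mice, 8 weeks old, were dosed in groups of three with 1 mg/kg sc every 3 days for three injections and sacrificed 2 days after the last. Weight was recorded on injection days and at the end point. Retro-orbital blood was spun at 6000 rpm for 5 min. Serum ALT, AST, total bilirubin, BUN and creatinine were assayed blinded.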

[6] = system: male C57BL/6J mice; assay: Hematological analysis of wild-type mice after six injections; format: in vivo, mouse; conditions: six injections sc 1 mg/kg, before treatment vs at sacrifice
Procedure, shortened: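 Five healthy male C57BL/6J mice were bled retro-orbitally into K2EDTA tubes for baseline haematology and allowed 1 week to recover. They then received test compound 1 mg/kg sc in 20% DMSO/normal saline every 3 days for six injections. They were bled again 2 days after the final injection and euthanised. Serum and haematology samples were prepared separately; serum ALT, AST, total bilirubin, BUN and creatinine were measured. Data are the mean of five animals ± std.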

[7] = system: RPB1; assay: RPB1 protein ELISA; format: cell-based; conditions: LNCaP cells
Procedure, shortened: (§1)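 LNCaP cells were treated with 10 μM test compound for 72 h. Controls were DMSO vehicle and 1 μM doxorubicin for 24 h. RPB1 was measured with an RPB1-specific ELISA kit and total p53 with a pan-p53 ELISA kit, each following the kit instructions, in biological triplicates.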

[8] = system: p53; assay: p53 protein ELISA; format: cell-based; conditions: LNCaP cells
Procedure, shortened: as §1

[9] = system: p21, IGFBP3, and GADD45A; assay: Quantitative RT-PCR of p53 responsive genes; format: cell-based; conditions: LNCaP cells, 1, 3, 10 μM, 72 h
Procedure, shortened: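 LNCaP cells were seeded at 50 000 per well, left to adhere 36–48 h, and treated with 1, 3 or 10 μM test compound for 72 h. Total RNA was extracted on columns and reverse transcribed. p21, IGFBP3 and GADD45A were quantified by SYBR Green real-time PCR relative to β-glucuronidase, in biological replicates.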

[10] = system: LNCaP cells; assay: Alkaline comet assay; format: cell-based; conditions: 10 μM, 48 h
Procedure, shortened: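 LNCaP cells were seeded at 100 000 per well and left to adhere 36–48 h. They were then exposed to 10 μM test compound for 48 h, with 5 μM doxorubicin for 4 h as the comparator. DNA damage was assessed with a commercial comet kit after gentle harvest in PBS. Slides were imaged by confocal microscopy at 10×, and more than 100 comets were scored per condition as percentage of DNA in the tail.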

[11] = Liver microsomal stability; format: in vitro ADME; conditions: 1 mg/mL human liver microsomes, 37 °C, 60 min, with and without NADPH
Procedure, shortened: (§2)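 Test compound was incubated with 1 mg/mL human or mouse liver microsomes at 37 °C in 100 mM KH2PO4, 3 mM MgCl2, pH 7.4, with or without 2 mM NADPH. After 60 min, ice-cold methanol was added, samples sat on ice for 10 min or more, then were diluted with water and centrifuged. Analysis was by LC/MS/MS as percent remaining versus time zero, in duplicate.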

[12] = Liver microsomal stability; format: in vitro ADME; conditions: 1 mg/mL mouse liver microsomes, 37 °C, 60 min, with and without NADPH
Procedure, shortened: as §2

[13] = Serum levels after subcutaneous injection; format: in vivo, mouse; conditions: male C57BL/6J mice, 10 mg/kg sc
[14] = system: liver tissue of male C57BL/6J mice; assay: Liver uptake of fluorescein-polyamide conjugates; format: in vivo, mouse; conditions: 50 nmol (∼3 mg/kg), sacrificed 24 h later
[15] = 1 mg/kg sc every 3 days, three injections
[16] = single sc dose 3 mg/kg, 3 mg/kg

Compound: CN(CCCNC(=O)c1cccc(C(=O)O)c1)CCCNC(=O)c1cc(NC(=O)c2cc(NC(=O)c3cc(NC(=O)c4nc(NC(=O)C[C@@H](N)CNC(=O)c5cc(NC(=O)c6cc(NC(=O)c7cc(NC(=O)c8nccn8C)cn7C)cn6C)cn5C)cn4C)cn3C)cn2C)cn1C [Polyamide 2, ImPyPyPy-3-(R)^H2Nγ-ImPyPyPy∼NHMe∼IPA]
- Weight loss [1]: significant weight loss only at 10 mg/kg
- Kidney lesions by histopathology (in words) ([2]; single sc dose 3 mg/kg): Moderate atypical tubular regeneration (karyomegaly, tubular attenuation, mitotic figures) and/or tubular epithelial necrosis and apoptosis
- Liver lesions by histopathology (in words) ([2]; single sc dose 3 mg/kg): Mild hepatocellular necrosis and apoptosis
- Liver lesions by histopathology (in words) ([2]; single sc dose 10 mg/kg): diffuse hepatocellular necrosis and apoptosis
- Spleen lesions by histopathology (in words) ([2]; single sc dose 10 mg/kg): Mild lymphoid apoptosis in the white pulp of the spleen
- Elevation of serum markers of liver and kidney damage (in words) [3]: severe elevation of AST, ALT, and total bilirubin at 10 mg/kg and to a lesser extent at 3 mg/kg; also recorded: elevated BUN at 10 mg/kg
- Kidney lesions by histopathology (in words) [4, 15]: mild variable tubular attenuation, karyomegaly, and epithelial necrosis and apoptosis
- Liver lesions by histopathology (in words) [4, 15]: mild multifocal hepatocellular necrosis and apoptosis
- Alteration of liver and kidney serum markers (in words) [5]: elevated AST and ALT

Compound: CC(=O)N[C@H](CCNC(=O)c1cc(NC(=O)c2cc(NC(=O)c3cc(NC(=O)c4nccn4C)cn3C)cn2C)cn1C)C(=O)Nc1cn(C)c(C(=O)Nc2cc(C(=O)Nc3cc(C(=O)Nc4cc(C(=O)NCCCN(C)CCCNC(=O)c5cccc(C(=O)O)c5)n(C)c4)n(C)c3)n(C)c2)n1 [Polyamide 3, ImPyPyPy-2-(R)^AcHNγ-ImPyPyPy∼NHMe∼IPA]
- Organ toxicity by histopathology, overall [2]: no detectable toxicity
- Elevation of serum markers of liver and kidney damage (in words) [3]: no elevation of these markers at the dose levels tested
- Histopathologic lesions, overall [4, 15]: no histopathologic lesions consistent with toxicity
- Alteration of liver and kidney serum markers (in words) [5]: no histopathologic lesions consistent with toxicity or alterations in liver and kidney serum markers
- Hematologic changes (in words) [6]: No significant hematologic changes
- RPB1 protein level ([7]; 10 μM, 72 h): reduced RPB1 levels
- Cellular level of p53 protein ([8]; 10 μM, 72 h): increased
- Transcripts of p53 responsive genes p21, IGFBP3, and GADD45A [9]: induced by 3 in a dose-dependent fashion; also recorded: increased
- DNA damage (genomic fragmentation) by comet assay [10]: no increase in genomic fragmentation; also recorded: did not result in increased DNA damage

Compound: CC(=O)N[C@@H](CNC(=O)c1cc(NC(=O)c2cc(NC(=O)c3cc(NC(=O)c4nccn4C)cn3C)cn2C)cn1C)CC(=O)Nc1cn(C)c(C(=O)Nc2cc(C(=O)Nc3cc(C(=O)Nc4cc(C(=O)NCCCN(C)CCCNC(=O)c5cccc(C(=O)O)c5)n(C)c4)n(C)c3)n(C)c2)n1 [Polyamide 4, ImPyPyPy-3-(R)^AcHNγ-ImPyPyPy∼NHMe∼IPA]
- Behavior and appearance ([1]; single sc injection, 3 mg/kg): hunched posture, loss of mobility, and acute morbidity
- Behavior and appearance ([1]; single sc injection, 10 mg/kg): hunched posture, loss of mobility, and acute morbidity
- Dose tolerated (only tolerated at) ([1]; single sc injection, 1, 3, 10 mg/kg tested): 1 mg/kg
- Kidney lesions by histopathology (in words) ([2]; single sc dose 1 mg/kg): Milder tubular regeneration and karyomegaly
- Liver lesions by histopathology (in words) ([2]; single sc dose 1 mg/kg): Mild hepatocellular necrosis and apoptosis
- Spleen lesions by histopathology (in words) ([2]; single sc dose 3 mg/kg): Mild lymphoid apoptosis in the white pulp of the spleen
- Kidney lesions by histopathology (in words) [2, 16]: Moderate atypical tubular regeneration (karyomegaly, tubular attenuation, mitotic figures) and/or tubular epithelial necrosis and apoptosis
- Liver lesions by histopathology (in words) [2, 16]: multifocal bridging hepatocellular necrosis and apoptosis
- Kidney lesions by histopathology (in words) ([2]; single sc dose 10 mg/kg): Moderate atypical tubular regeneration (karyomegaly, tubular attenuation, mitotic figures) and/or tubular epithelial necrosis and apoptosis
- Liver lesions by histopathology (in words) ([2]; single sc dose 10 mg/kg): multifocal bridging hepatocellular necrosis and apoptosis
- Spleen lesions by histopathology (in words) ([2]; single sc dose 10 mg/kg): Mild lymphoid apoptosis in the white pulp of the spleen
- Elevation of serum markers of liver and kidney damage (in words) [3]: marked and severe elevations of AST, ALT, and total bilirubin at both 3 and 10 mg/kg; also recorded: significantly elevated creatinine and BUN at 10 mg/kg and elevated BUN at 3 mg/kg
- Kidney lesions by histopathology (in words) ([4]; 1 mg/kg sc, two injections): hyaline droplet accumulation
- Liver lesions by histopathology (in words) ([4]; 1 mg/kg sc, two injections): marked hepatocellular necrosis and apoptosis
- Percent intact after 1 h incubation [11]: less than 5%
- Percent intact after 1 h incubation [12]: less than 5%

Compound: Cn1cc2cc1C(=O)NCCCC(=O)Nc1cn(C)c(n1)C(=O)Nc1cc(n(C)c1)C(=O)Nc1cc(n(C)c1)C(=O)Nc1cc(n(C)c1)C(=O)NCC[C@@H](N)C(=O)Nc1cn(C)c(n1)C(=O)Nc1cc(n(C)c1)C(=O)Nc1cc(n(C)c1)C(=O)N2 [Polyamide 5]
- Weight loss [1]: did not cause significant weight loss; also recorded: less effect on animal weight than 1
- Organ toxicity by histopathology, overall [2]: did affect the kidney and liver
- Elevation of serum markers of liver and kidney damage (in words) [3]: caused levels of ALT and AST to increase in a dose-dependent manner
- Serum bioavailability after subcutaneous injection [13]: bioavailable

Compound: CC(=O)N[C@H](CCNC(=O)c1cc(NC(=O)c2cc(NC(=O)c3cc(NC(=O)c4nccn4C)cn3C)cn2C)cn1C)C(=O)Nc1cn(C)c(C(=O)Nc2cc(C(=O)Nc3cc(C(=O)Nc4cc(C(=O)NCCCN(C)CCCNC(=S)Nc5ccc(-c6c7ccc(=O)cc-7oc7cc(O)ccc67)c(C(=O)O)c5)n(C)c4)n(C)c3)n(C)c2)n1 [Polyamide 8]
- Nuclear fluorescence in liver sections [14]: less nuclear fluorescence in liver sections than the other FITC–polyamide conjugates

Compound: CC(=O)N[C@@H](CNC(=O)c1cc(NC(=O)c2cc(NC(=O)c3cc(NC(=O)c4nccn4C)cn3C)cn2C)cn1C)CC(=O)Nc1cn(C)c(C(=O)Nc2cc(C(=O)Nc3cc(C(=O)Nc4cc(C(=O)NCCCN(C)CCCNC(=S)Nc5ccc(-c6c7ccc(=O)cc-7oc7cc(O)ccc67)c(C(=O)O)c5)n(C)c4)n(C)c3)n(C)c2)n1 [Polyamide 9]
- Nuclear fluorescence in liver sections [14]: the most intense nuclear fluorescence in liver sections

Compound: COc1cccc2c1C(=O)c1c(O)c3c(c(O)c1C2=O)C[C@@](O)(C(=O)CO)C[C@@H]3O[C@H]1C[C@H](N)[C@H](O)[C@H](C)O1 [doxorubicin, reference compound]
- RPB1 protein level ([7]; 1 μM, 24 h): decreases
- Cellular level of p53 protein ([8]; 1 μM, 24 h): increases
